Only some compounds are listed: those with a hit (about 1.7% of all), similar ones and a draw of the others.
Cneo AK release – Cryptococcus neoformans lysis via adenylate kinase release | lysis activity, % at 15 µM | actives 0.2% (n = 360,000) | C. neoformans lysis, adenylate kinase release luminescence, 4 h; normalised: neutral wells 0, clomiphene wells 100;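 active means mean lysis activity across replicates of at least 80%, whatever share of replicates individually reach that level; inactive means mean lysis activity below 80%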
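Signal: Adenylate kinase release luminescence | Assay system: Log-phase Cryptococcus neoformans yeast cells | Input: Cells at 5 × 10^6 per mL | Buffer or medium: Fresh YPD growth medium | Compound: Single dose | Schedule: Static 4 h at 37 °C with compound, 1 h detection | Controls: Clomiphene | Read-out: Luminescence rise reflecting yeast cell lysis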
rRNA inh HTS – selective bacterial rRNA inhibition in E. coli | AID 720706 | E. coli WT GFP vs humanized-ribosome RFP mutants, fluorescence, 24 h; stronger effect = lower value; DMSO median 0, no signal -100 | GFP signal change (wild-type ribosome), % (no concentration beside the values) | actives 1.6% (n = 350,000);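 active means significant combined selectivity score with lowered wild-type GFP, culture density cut under 30%, mutant RFP and density less affected; inactive means any of these conditions unmet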
CaV13 ICDI inh – Disruptors of the CACNA1D IQ motif to Ca2+-dependent inactivation inhibitor domain association, primary screening, Förster resonance energy transfer in intact living … | inhibition, % at 12.3 µM | actives 0.098% (n = 340,000) | HEK cells, CFP/YFP FRET ICDI-IQ, plate reader, 10 min; percent FRET-ratio fall versus neutral wells | AID 743397;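 active means mean replicate inhibition of at least 30% and at least 1% of replicates passing that level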;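 further: 0% = median of the neutral control wells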
F508del corr – correctors of CFTR F508del function in bronchial epithelial cells; CFBE cells, YFP halide quenching; stimulated with forskolin plus potentiator P3; % fluorescence drop versus neutral controls; activity (quench increase), % at 7.58 µM; actives 0.36% (n = 350,000); AID 720511;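 active means mean added fluorescence quench of at least 8% versus neutral control, with both replicates also reaching 8%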;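 further: cells transiently co-express mutant CFTR-F508del with the halide-sensitive YFP; corrector assay measuring rescue of mutant channel to the surface after 24 h compound exposure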
Starred values were filed as active, the others as inactive; . = no result given.

SMILES | Cneo AK release | rRNA inh HTS | CaV13 ICDI inh | F508del corr
CCCNC(=O)c1ccc2c(=O)c(O)c(-c3ccc(C)cc3)[nH]c2c1 | -3.4 | -6.3 | -10.9 | 3.7
O=C(O)CSc1c(-c2ccccc2)c2cc(Cl)ccc2[nH]c1=O | . | -28.1* | -3.0 | .
COc1cccc(NC(=O)N[C@@H]2C=C[C@H](CC(=O)Nc3ccccc3)O[C@H]2CO)c1 | 34.9 | -1.0 | . | -1.1
O=C1NN(c2ccc(Br)cc2)C(=O)/C1=C\c1ccc(O)cc1O | 5.4 | -38.9 | -1.3 | -1.3
CN(Cc1ccco1)c1ncnc2ccc(-c3ccc4c(ccn4C)c3)cc12 | 0.2 | 17.9 | -24.4 | 14.3*
Cc1ccc(S(=O)(=O)NC[C@H]2CC[C@H]3[C@H](CN3Cc3ccccc3C(=O)O)O2)cc1 | . | . | . | -4.1
COc1ccc(N(C)S(=O)(=O)c2cccc(C(=O)OCC(=O)c3c(N)n(C)c(=O)n(C)c3=O)c2)cc1 | -1.6 | -11.7 | -5.5 | 2.5
c1ccc2c(c1)CCc1ccccc1C2=C1CCNCC1 | . | -36.4* | -4.5 | 0.0
CC(=O)c1sc(-c2ccc(Cl)cc2)cc1N | . | -30.4* | 2.5 | -0.6
COC(=O)c1ccc(CSc2n[nH]c(=S)s2)o1 | 0.3 | . | -4.7 | .
O=C(CCc1ccccc1)N/N=C/c1cc(Br)ccc1O | . | -15.6* | -4.4 | 7.2
COC(=O)N/N=C/c1ccc(-c2cccc(Cl)c2)o1 | . | . | -3.0 | .
NNC(=O)c1[nH]c2ccc(Cl)cc2c1-c1ccccc1 | . | -31.1 | -4.2 | 16.8*
Cc1ccc(S(=O)(=O)Nc2ccc3c(c2)C(=O)N([C@@H](C)CO)C[C@@H](C)[C@H](CN(C)C(=O)Nc2ccc(F)cc2)OCCCC[C@@H](C)O3)cc1 | -1.9 | 0.8 | . | -1.4
O=C(COc1ccc2c3c(c(=O)oc2c1)CCC3)NC1CCN(Cc2ccccc2)CC1 | -2.0 | -29.2* | -7.4 | 0.6
Cc1ccc(NC(=O)Nc2ccon2)cc1Cl | -12.2 | -34.2* | -6.6 | -1.0
O=C(Nc1ccc(Cl)cc1)Nc1ccc(-c2cnco2)cc1 | 0.2 | -21.9* | -17.7 | -1.2
Cc1ccc(S(=O)(=O)N(C)C[C@H]2Oc3ccc(NS(=O)(=O)c4cn(C)cn4)cc3C(=O)N([C@H](C)CO)C[C@@H]2C)cc1 | . | 4.2 | . | -3.2
CCNC(=S)N1CCc2cc(OC)c(OC)cc2C1COc1ccc(F)cc1 (stereo not drawn) | -3.9 | -30.7* | 3.4 | -0.4
Fc1cnc(N2CCc3ccccc32)nc1N1CCc2ccccc21 | 6.5 | . | -5.0 | .
COC(=O)C(NC(=O)c1ccccc1)(Nc1nc(C)cs1)C(F)(F)F (stereo not drawn) | -3.7 | -41.6* | -7.0 | -1.3
C[C@@H]1CCCCO[C@@H](CN(C)Cc2ccc(C(F)(F)F)cc2)[C@H](C)CN([C@H](C)CO)C(=O)c2cc(NC(=O)Nc3ccccc3)ccc2O1 | 3.1 | 9.4 | . | 1.9
Cc1ccccc1CN1CCc2c(OCC(=O)N3CCCc4ccccc43)cccc2C1=O | . | . | -2.6 | .
COc1cccc(S(=O)(=O)N(C)C[C@@H]2OCc3cnnn3CCCC(=O)N([C@H](C)CO)C[C@H]2C)c1 | 0.1 | 9.2 | -6.3 | -4.9
CCNC(=S)N1C2CCC1CC(NC(=O)Nc1ccc(C(=O)OCC)cc1)C2 (stereo not drawn) | 0.1 | -20.8* | -0.5 | 1.6
SMILES | Cneo AK release | rRNA inh HTS | CaV13 ICDI inh | F508del corr
COC(=O)c1ccccc1NCc1cc(=O)oc2cc(O)c(O)cc12 | 0.1 | -21.9* | -11.2 | -0.3
Cc1nc(-c2ccc(NC(=O)c3ccccc3Br)cc2)cs1 | . | . | -3.5 | .
CCOC(=O)C(=CNc1ccc(C)cc1C)C(=O)OCC | 1.6 | . | -3.3 | .
O=C(N/N=C/c1ccc(N2CCOCC2)cc1)c1ccccc1NS(=O)(=O)c1cccs1 | . | -39.9* | -3.9 | -9.3
COc1ccc(N2CCN(C(=O)c3[nH]c(C(F)(F)F)nc3-c3ccccc3)CC2)cc1 | 1.8 | -26.1* | -3.8 | 5.3
COc1cccc(CC2(CO)CCCN(Cc3ccccc3Cl)C2)c1 (stereo not drawn) | 2.9 | -15.4 | -1.8 | .
O=C(NN=Cc1cc(Cl)ccc1[N+](=O)[O-])c1ccco1 | . | -19.4* | -8.6 | -1.6

Screens deposited in PubChem by Broad Institute.
